Compound activity (PubChem BioAssay)
eIF2B yeast act = GCN4-lacZ reporter reduction in eIF2B-epsilon mutant yeast, primary screen, S. cerevisiae, eIF2B-epsilon R284H, Beta-Glo luminescence | inhibition, % at 25 µM (by protocol) | 27,000 tested, 0.91% active | AID 688, 2007;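 active = mutant luminescence inhibited past about 50% while wild type luminescence and mutant growth stay under set limits, limit read from the data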
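Times: 16 h growth with compound at 30 °C, 90 min Beta-Glo step; Assay system: yeast eIF2B-epsilon R284H mutant carrying GCN4–beta-galactosidase fusion; Measure: % inhibition of reporter signal and growth versus controls; Dosing: one concentration, 25 µM, 0.25% DMSO; Buffer or medium: YPD yeast growth medium; Measured by: Beta-Glo luminescence plus absorbance at 595 nm.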
Yeast growth tox = yeast growth toxicity, wild-type and mutant, primary screen, cytotoxicity control for eIF2B function restoration project, wild-type and eIF2Bepsilon R284H mutant, A595. S. cerevisiae wild-type growth, A595 turbidity, 16 h. growth inhibition, % at 25 µM (by protocol). 30,000 tested, 0.3% active;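 active = mutant and wild-type yeast strains alike exhibit over 30% growth inhibition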
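System: S. cerevisiae wild-type or eIF2Bepsilon-R284H mutant strain; times: 16 h growth with compound, 30 °C; signal: absorbance at 595 nm (turbidity); measure: growth inhibition (%) versus cell controls and blanks; compound: 25 µM single dose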
Each line names hits and unclear results; the compound was inactive in the other large screens. Compounds with a hit are over-represented: about 1% of the library has one in this group of screens.

CC12CN3CCN(C1)CC(C)(C3)C2=NO	none
CCN1C(=O)c2ccccc2Sc2ccc(C(=O)N3CCC4(CC3)OCCO4)cc21	none
CCN1CCC(O)(c2ccccc2)C(C(=O)c2ccccc2)C1 (stereo unspecified)	none
COC(=O)C1=C(N)Oc2c(c(=O)oc3ccccc23)C1c1cccnc1 (stereo unspecified)	none (no result: eIF2B yeast act)
CCCCOP(=O)(OCCCC)/C(C#N)=C(/C)O	none (no result: eIF2B yeast act)
CN(Cc1ccccc1)C(=C(Cl)Cl)/C(=C1/NCCN1Cc1ccc(Cl)nc1)[N+](=O)[O-]	none
COCCn1c(-c2ccccc2)cc(C(=O)O)c1C	eIF2B yeast act 51
CN(C)P(=O)(C(Cl)=C(N1CCCCC1)N1CCCCC1)N(C)C	eIF2B yeast act 58
COP(=O)(OC)C1(Nc2ccc(C)cc2)CCCCC1	Yeast growth tox 49
NCC(CC(=O)O)C1CCCCC1 (stereo unspecified)	none
CCCn1ncc(C(=O)O)c1C	none (no result: eIF2B yeast act)
CN1C(=O)c2ccccc2Sc2ccc(C(=O)N3CCC4(CC3)OCCO4)cc21	eIF2B yeast act 63
